Measured values as given in ChEMBL document CHEMBL1155641, “Cytotoxic cembrenolides and steroids from the formosan soft coral Sarcophyton crassocaule” (2000).
Values after ≈ are worked out from the molar mass of the structure shown.

Key:
Type in all cases: functional
Details in all cases: read-out: ED50 (the source's name)
A549 = experiment: Cytotoxicity against human A549 cells
Method in brief: (§1)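 Human A549 lung adenocarcinoma and HT-29 colon adenocarcinoma cell lines from the American Type Culture Collection. Cytotoxicity assay run per a previously described procedure.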

HT-29 = experiment: Cytotoxicity against human HT29 cells; method in brief: as §1
KB = experiment: Cytotoxicity against human KB cells
Method in brief: (§2)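 Human KB epidermoid carcinoma and mouse P-388 lymphocytic leukemia cells came from an academic laboratory (University of Illinois at Chicago). Cytotoxicity assay run per a previously described procedure.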

P388 = experiment: Cytotoxicity against mouse P388 cells; method in brief: as §2

| SMILES | EC50 (A549) [µg/mL] | EC50 (HT-29) [µg/mL] | EC50 (KB) [µg/mL] | EC50 (P388) [µg/mL] |
| --- | --- | --- | --- | --- |
| C=C1C(=O)O[C@H]2/C=C(\C)CC[C@H](OC(C)=O)[C@@]3(C)CC[C@H](OO3)/C(C)=C\C[C@@H]12 [DENTICULATOLIDE] | 6.46 (≈ 16.5 µM) | 5.78 (≈ 14.8 µM) | 6.29 (≈ 16.1 µM) | 0.15 (≈ 0.384 µM) |
| CC(=O)OC(C)(C)[C@H](C)CC[C@@H](C)[C@H]1CC[C@H]2[C@@H]3C[C@@H](O)[C@@]4(O)C[C@@H](O)CC[C@]4(C)[C@H]3CC[C@]12C | 22.4 (≈ 45.5 µM) | 4.32 (≈ 8.77 µM) | 26.8 (≈ 54.5 µM) | 3.96 (≈ 8.04 µM) |
| C=C1C(=O)O[C@@H]2C/C(C)=C/CC/C(C)=C/CC[C@]3(C)O[C@H]3C[C@@H]12 [SARCOCRASSOLIDE] | 8.31 (≈ 26.3 µM) | 7.55 (≈ 23.9 µM) | 9.15 (≈ 28.9 µM) | 0.16 (≈ 0.506 µM) |
| CC(C)[C@@H](C)CC[C@@H](C)[C@H]1CC[C@H]2[C@@H]3C[C@@H](O)[C@@]4(O)C[C@@H](O)CC[C@]4(C)[C@H]3CC[C@]12C | 6.26 (≈ 14.4 µM) | 8.35 (≈ 19.2 µM) | 5.38 (≈ 12.4 µM) | 0.14 (≈ 0.322 µM) |
| C=C1C(=O)O[C@H]2[C@H]1C[C@@H]1O[C@@]1(C)CC/C=C(\C)CC/C=C(\C)[C@@H]2OC(C)=O | 4.66 (≈ 12.4 µM) | 5.67 (≈ 15.1 µM) | 7.39 (≈ 19.7 µM) | 0.38 (≈ 1.01 µM) |
